To fix the notation:
B1: tRNA (parent)
chain: GUUCCGUUGGCGUAAUGGUAACGCGUCUCCCUCCUAAGGAGAAGACUGCGGGUUCGAGUCCCGUACGGAACG

Variants at the floor of the assay were thinned out.

The variants in this data set derive from B1. In words: yeast fitness relative to wild type (ratio to wild type); higher = fitter; tRNA-Arg(CCU), competitive growth, 37 C, YPD. The gist of the method:
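A pool of Saccharomyces cerevisiae strains, each with a tRNA-Arg(CCU) gene variant at the native genomic locus, was competed in YPD at 37°C for 24 hours across six parallel replicates. The variants had been chemically synthesised at a 3% per-site mutation rate over 69 sites, and gene amplicons before and after competition were read by 100-nucleotide paired-end sequencing. Darwinian fitness relative to wild type rested on changes in genotype frequencies. Genotypes required ≥ 100 starting reads, and estimates < 0.5 were set to 0.5.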
As to GUUCUGUUGGCGUAAUGGUAACGAGCCUCCCUCCUAAGGGGAAGACUGCGGGUUCAAGUCCCGUACGGAACG [C5U C24A U26C A40G G56A], the yeast fitness was at most 0.5.

For the variant GUUCUGUUGGUGUAAUGGUAACGCCUCUCCCUCCUAAGGAGAAGCCUGCGGGUUCGAGUCCAGUACGGAUCG [C5U C11U G25C A45C C62A A70U], the yeast fitness worked out at 0.611. With GUUCUGUUGGCGUAAUGGUAAGGCGUCUACCUCCUAAGGAGAAGACUGCGGGUUCGAGUCCCGUACGGAACG [C5U C22G C29A], the yeast fitness stood at 0.585.

On to GUUCUGUUGGUGUAGUGGUAACGCGUCUCCCUCCUAAGGAGAAGACUGCGGGAUCGAGUCCCGUGCGGAACG [C5U C11U A15G U53A A65G], for which the yeast fitness is at most 0.5. The same measure for GUUCUGUUGGCGUAAUGGUAACGGGUCUCCCUCCUAAGGAGACGUCUGCGGAUUCGAGUCCCGUACGGAACG [C5U C24G A43C A45U G52A]: at most 0.5.

For GUUCUGUUGGUGUUAUGGUAACGCGUCUCCCUCCUAAGGAGAAGACUGCGGGUUCGAGUCCCGUACGGAACG [C5U C11U A14U], the yeast fitness is 0.57. GUUCUGUUGGGGUAAUGGUAAUGCGUCUCGCUCCUAAGGAGAAGACUGCGGGUUCGACUGCCGUACGGAACG [C5U C11G C22U C30G G58C C60G]: the yeast fitness is at most 0.5.

As for GUUCUGUUGGCGUAAUGGUAAUGCGUCUCCCUUCUAAGGAGAAGACUGUGGGUUCGAGUCCGGUACGGAACG [C5U C22U C33U C49U C62G], the yeast fitness is at most 0.5. With GUUCUGUUGGCGUAAUGGUAACGUGUCUCCCUCCUAAGGAGAAGACUGCGGGUUCGAGUCCCGUACGGAACG [C5U C24U], the yeast fitness is 0.99. For the variant GUUCUGUUGGCGUAAUGGUAAUGCGUUUCCCUUCUAAGGAGAAGACUGCGGGUUCGAGUCCCGUACGGAACG [C5U C22U C27U C33U], the yeast fitness was at most 0.5. The result for GUUCUGUUGGCGUAAUGGUAAGGCGUCUCCCUCCUAAGGAGAAGACUGCGGGUUCGAGUCCCGUGCGGAACG [C5U C22G A65G] reads 0.588; that for GUUCUGUUGGAGUAAUGGUAACGCGUCUCCCUCCUAAGGAGAAGACUGCGGGUUCGAGUCCCGUAGGGAACG [C5U C11A C66G], 0.613; that for GUUCUGUUGGCGUAAUGGUAAGGCGUCUCCCUCCUAAGGAGAAGAAUGCGGGUUCGAGUGCCGUACGGAACG [C5U C22G C46A C60G], at most 0.5. In the case of GUUCUGUUGGCGUAAUGGUAAUGCGUCUCCCUCAUAAGGAGUACACUGCGGGUUCGAGUCACGUACGGAACG [C5U C22U C34A A42U G44C C61A], the yeast fitness was at most 0.5. Consider GUUCUGUUGGAGUAAUGGUAGCCCGUCUCCCUCCUAAGGAGAAGACUGCGGGUUCGAGUCCCGUACGGAACG [C5U C11A A21G G23C], for which the yeast fitness is at most 0.5. The same measure for GUUCUGUUGGCGUAAUGGUAAAGCGUCUCCCUCCUUAGGAGAAGACUGCGGGUUCGAGUCCCGUACGGAACG [C5U C22A A36U]: 0.828; for GUUCUGUUGGCGUAAUGGUAAAGCGUCUCCUUCCUAAGGAGAAGACUGCGGGUUCGAGUCCCGUACGCAACG [C5U C22A C31U G68C]: at most 0.5. The result for GUUCUGUUGGCGUAAUGGUAAUGCGUCUCCCUCCUACGGAGAAGACUGCGGGUUAGAGUCCCGUACGGUACG [C5U C22U A37C C55A A69U] reads at most 0.5. The same measure for GUUCUGUUGGCGUAAUGGUAAGGCGUCUACCUCCUAAGGAGAAGUCUGCGGGUUCGACUCCCGUACGGAACG [C5U C22G C29A A45U G58C]: at most 0.5; for GUUCUGUUGGGGUAUUGGUAACGCGUCUCCCACCGAAGGAGAAGACUGCGGGUUAGAGUCGCGUACGGAACG [C5U C11G A15U U32A U35G C55A C61G]: at most 0.5; for GUUCUGUUGGCGUAAUGGUAAGGCGUCUGCCUCCUAAGGAGAAGACUGCGGGUUCGAGUCCCGUACGGUACG [C5U C22G C29G A69U]: at most 0.5. Take GUUCUGUUGGCGUAAUGGUAAGGCGUCUCCGUCCUAAGGAGAAGACUGCGGGUGCGAGUCCCGUACGGAACG [C5U C22G C31G U54G]: the yeast fitness was at most 0.5.

Turning to GUUCUGUUGGCGUAAUGGUAAUGCGUCUCCCUUCUAAGGAGAAGACUGCGGGUUCGAGUCCCGUACAGAACG [C5U C22U C33U G67A], the yeast fitness is at most 0.5. For the variant GUUCUGUUGGAGUAAUGGUAACGCGUCUCCCUCCUAAGGAGAAGACUGCCGGUUCGAGUCCCGUACGGAACG [C5U C11A G50C], the yeast fitness is 0.598. The result for GUUCUGUUGGUGUAAUGGUAACGUGUCUCCCUCCUAAGGAGAACACUGCGGGUUCGAGUCCCGUACGGAACG [C5U C11U C24U G44C] reads at most 0.5.

As to GUUCUGUUGGCGUAAUGGUAACGAGUCUCCCCCCUAAGGAGAAGACUGCGGGUUCGAGUCCCGUACGGAACG [C5U C24A U32C], the yeast fitness came to 0.565. In the case of GUUCUGUUGGCGUAAUGGUAACGAGUCUCCCUCCUAAGCAGAAGACUGCGGGUUCGAGUCCCGUACGGACCG [C5U C24A G39C A70C], the yeast fitness was at most 0.5. The same measure for GUUCUGUUGGCGUAAUGGUAAUGCGUUUCCCUCCUAAGGAGGAGACUGCGGGUUAGAGUACCGUACGGAUCG [C5U C22U C27U A42G C55A C60A A70U]: 0.57; for GUUCUGUUGGCGUAAUGGUAAUGCGUCUCGCUCCUAAGGAGAAGACUGCGGGUUUGAGUCCCGUACGGAACG [C5U C22U C30G C55U]: at most 0.5; for GUUCUGUUGGCGUAAUGGUAAUGCGUGUCCCUCCUAAGGAGAAGACUGCGGGUUCGAGUCCCGUUCGGAACG [C5U C22U C27G A65U]: at most 0.5. The same measure for GUUCUGUUGGUGUAAUGGUUACGCGUCUCCCUCCUAAGGAGAAGACUGCGGGUUCGAGUCCCGUACGGAACG [C5U C11U A20U]: 0.561. The result for GUUCUGUUGGUGUAUUGGUAACGCGUCUCCUUCCUAAGGAGAAGACUGUGGGUUCGAGUCCCGUACGGAACG [C5U C11U A15U C31U C49U] reads at most 0.5; that for GUUCUGUUGGAGUAAUGGUAACGAGUCGCCCUCCUAAGGAGAAGACUGCGGGUUCGAGUCCCGUACGGAACG [C5U C11A C24A U28G], 0.63. Turning to GUUCUGUUGGAGUAAUGGUAAGGCGUCUCCCUCCUAAGGAGAAGACUGCGGGUUGGAGUGCCGUACGGAACG [C5U C11A C22G C55G C60G], the yeast fitness came to 0.997. The same measure for GUUCUGUUGGCGUAAUGGUAAUGCGUCUCCCUCCUAAGGAGAAGACUGCGGACUCGAGGCGUGUACGGAACG [C5U C22U G52A U53C U59G C61G C62U]: at most 0.5; for GUUCUGUUGGUGUAAUGGUAACGCGUCUCCCUCCUAGGGAGAAGACUGCGGGUUCGAGUGCCGUACGGAACG [C5U C11U A37G C60G]: 0.581; for GUUCUGUUGGCGUAAUGGUAACGGGUCUCCCUCCUAAGGAGAAGACUGCGGGUUCGAGUCCGGUACGCAACG [C5U C24G C62G G68C]: at most 0.5. The result for GUUCUGUUGGCGUAAUGGUAAAGCGUCUCCCACCUAAGGAGAAGACUGCGGGUUCGAGUGCCGUACGGAACG [C5U C22A U32A C60G] reads at most 0.5.
